# This is a sample that favours compounds with a hit; in the whole collection about 4.3% have one here.
# Rtt109 HAT inh: blocks Candida albicans Rtt109/Vps75 acetyltransferase activity. purified Rtt109/Vps75, ThioGlo CoA-SH fluorescence, 4 h. inhibition, % at 34.9 µM. hit rate 0.16% among 330,000. Q5AAJ8. AID 540336;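 active = inhibition of at least 50% in every replicate; inconclusive = best replicate reaches 50% inhibition but some replicates fall short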
# Target sequence (Q5AAJ8 whole entry, looked up): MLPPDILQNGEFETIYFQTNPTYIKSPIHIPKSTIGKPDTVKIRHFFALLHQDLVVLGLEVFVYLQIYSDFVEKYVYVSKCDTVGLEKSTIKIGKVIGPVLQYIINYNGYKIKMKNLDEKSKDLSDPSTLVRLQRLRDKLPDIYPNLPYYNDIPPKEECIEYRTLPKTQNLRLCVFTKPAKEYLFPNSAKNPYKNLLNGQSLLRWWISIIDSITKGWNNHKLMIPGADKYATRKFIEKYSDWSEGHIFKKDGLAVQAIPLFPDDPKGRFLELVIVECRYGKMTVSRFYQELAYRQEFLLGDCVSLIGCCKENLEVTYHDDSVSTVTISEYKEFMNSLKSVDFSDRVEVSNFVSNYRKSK
# CAL PDZ FP-1: inhibitors of human CAL PDZ peptide binding; purified CAL PDZ, TMR-peptide fluorescence polarization, 1 h; inhibition, % at 20 µM; hit rate 0.02% among 330,000; AID 504414;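 active = highest replicate inhibition of at least 40%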
#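 Control set: unlabelled peptide and DMSO controls / Material: purified CerCALP PDZ construct / Timing: 1 h incubation at room temperature before polarization reading / Doses: 20 µM, one dose / Detection: fluorescence polarization (mP)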
# CAL PDZ FP-2: CAL PDZ (human) peptide binding inhibition; hit rate 0.92% among 300,000; AID 602252; purified CAL PDZ, TMR-peptide fluorescence polarization, 1 h; inhibition, % at 24.9 µM; Q9HD26;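 active = mean inhibition of at least 30% with at least half of replicates also reaching 30%; inconclusive = no clear call, values can overlap the other calls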
# ALR H2O2 inh: blocks human ALR sulfhydryl oxidase activity. P55789. purified ALR, DTT oxidation, H2O2 HRP-luminol luminescence. inhibition, % (concentration not given with the values). hit rate 3.8% among 290,000. AID 485317;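 active = mean replicate inhibition above about 79%, with every replicate also reaching it, limit read from the data; inconclusive = only one of the two criteria met; inactive = mean below limit and not every replicate reaching it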
# Target sequence (P55789 whole entry, looked up): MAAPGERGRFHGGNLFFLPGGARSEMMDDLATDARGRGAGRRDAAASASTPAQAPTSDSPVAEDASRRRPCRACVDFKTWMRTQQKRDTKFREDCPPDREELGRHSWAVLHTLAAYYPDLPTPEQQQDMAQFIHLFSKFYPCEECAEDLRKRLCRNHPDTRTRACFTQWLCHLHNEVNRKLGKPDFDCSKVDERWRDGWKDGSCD
# DYRK1A inh: inhibitors of rat Dyrk1A kinase; Q63470; AID 504441; ADP-Glo luminescence, NFATc1 peptide; hit rate 0.43% among 310,000; inhibition, % at 12.5 µM; in the data active = inhibition above about 50%
# Numbers stand for hits; i = inactive; ? = inconclusive; nt = no result given; + = active, no number.
SMILES,Rtt109 HAT inh,CAL PDZ FP-1,CAL PDZ FP-2,ALR H2O2 inh,DYRK1A inh
Cc1ccc(S(=O)(=O)N2CCN(C(=O)COC(=O)/C=C/c3ccc([N+](=O)[O-])cc3)CC2)c(C)c1,i,i,i,nt,nt
Cc1cc(NC(CC(C)C)C(=O)O)nc(Cc2ccccc2)n1 (stereo not drawn),i,i,i,i,i
O=C(COC(=O)c1cccc(Br)c1)Nc1ccc2[nH]c(=O)[nH]c2c1,i,i,nt,i,nt
CC(CO)NS(=O)(=O)c1ccc(Br)cc1F (stereo not drawn),i,i,40,nt,i
Cc1cccc(-c2nc(CS(=O)CC(=O)NC3CCCCC3)c(C)o2)c1 (stereo not drawn),i,i,i,99,i
O=C(NC(=S)NNC(=O)c1ccco1)c1ccccc1,i,i,i,87.6,i
COc1cc(/C=N/NC2=NCCCCC2)ccc1O,i,i,i,95.0,i
CCOC(=O)CSc1n[nH]c(NC(=O)c2cccc(C(F)(F)F)c2)n1,i,i,nt,98.9,i
C=CCNc1nc2c3ccccc3n(C(C)=O)c2s1,i,i,i,96,i
Cc1ccc(NC(=O)CCc2ccc(C)o2)cc1,i,i,i,i,i
C1=C(c2ccco2)N2CCN=C2S1,i,i,i,80,i
CCOc1ccc(C(C(=O)NCC2CCCO2)N(Cc2ccccc2)C(=O)c2snc(C(N)=O)c2N)cc1 (stereo not drawn),i,i,88,i,i
CC1c2[nH]c3ccccc3c2C[C@H]2C(=O)N(CCCN(C)C)CC(=O)N12 (stereo partly drawn),i,i,i,i,i
O=C(NNc1ccccn1)C(=O)NNS(=O)(=O)c1ccc(Cl)cc1,i,i,nt,99,i
COc1ccc(NC(=S)N(CCN2CCOCC2)Cc2cc3cc4c(cc3[nH]c2=O)OCO4)cc1,nt,nt,nt,i,nt
CCS(=O)(=O)N1Cc2ccccc2CC1C(=O)N1CCN(c2ccccc2)CC1 (stereo not drawn),i,i,i,97.8,i
S=C(c1ccc(N2CCOCC2)cc1)N1CCCCC1,i,i,i,86.7,i
Cn1ccnc1/C(=N\NC(=O)c1ccccc1)c1cccc([N+](=O)[O-])c1,i,i,i,96,nt
COc1cc(C(=O)/C=C/c2cccnc2)ccc1O,?,i,nt,100,i
O=C(NCCCN1CCCC1=O)c1cccc(S(=O)(=O)N2CCCCC2)c1,i,i,i,i,nt
Nc1ncnc2c1ncn2[C@@H]1O[C@H](CNS(=O)(=O)c2cc3ccccc3s2)[C@@H](O)[C@H]1O,i,i,i,nt,nt
O=C(Nc1nccs1)c1ccccc1N=Cc1ccccc1,i,i,59,i,i
CC[C@@]1(C(=O)OC)N[C@H](CN(C)C(=O)Nc2ccc(C)cc2)[C@@H]2C(=O)N(C)C(=O)[C@@H]21,i,i,i,nt,i
Cc1nn(C)c(C)c1NC(=S)Nc1ccc(S(=O)(=O)Nc2ncccn2)cc1,i,i,39,i,i
Cc1cc(C(=O)N2CCCC(CNS(=O)(=O)c3cccs3)C2)nn1C (stereo not drawn),i,i,i,i,i
SMILES,Rtt109 HAT inh,CAL PDZ FP-1,CAL PDZ FP-2,ALR H2O2 inh,DYRK1A inh
CCCCn1c(-c2ccco2)n[nH]c1=S,i,i,i,97.6,i
Cc1cc(Br)cc2c1NC(=O)C2(O)CC(=O)c1ccco1 (stereo not drawn),i,i,nt,i,i
NC(=O)C1CCN(c2nc(-c3ccc4c(c3)OCCO4)cs2)CC1,nt,nt,nt,98.4,nt
CN(c1ccccc1)c1ccc(/C=N/N2CCOCC2)cc1,i,i,i,99,i
CCOC(=O)c1[nH]c2cc(OC)c(OC)cc2c1NC(=O)CN(C)C1CCCCC1,i,nt,i,97,i
CSc1nc(C(=O)N2CCCC(C(=O)c3ccc(Cl)cc3)C2)cs1 (stereo not drawn),i,i,i,i,i
COC(=O)c1sccc1NC(=S)N1CCN(c2ccccc2F)CC1,i,i,i,i,i
Cc1ccc(S(=O)(=O)N2CCOCC2)cc1NC(=O)COC(=O)Cc1ccccc1,i,i,i,i,i
COc1ccc(C)cc1NC(=O)Nc1ccc(C(=O)N2CCCC2)cc1,i,i,i,i,i
CC(=O)/C(=N\Nc1ccc(C)cc1)N1CCOCC1,i,nt,i,99,i
COc1ccc(Br)cc1C(=O)Nc1ccc(O)cc1,i,i,i,99,i
Cc1cccc(-n2c(N)cc(=O)nc2SCC(=O)Nc2cc(C)on2)c1,i,i,nt,i,i
CCOCCCN(C)C1CCN(C(=O)c2oc3ccccc3c2NC(=O)Cc2ccc(F)cc2)CC1,i,i,i,i,i
N#Cc1ccccc1NC(=O)CSc1n[nH]c(=O)n1C1CC1,i,i,i,i,nt
COc1ccc([N+](=O)[O-])cc1NC(=O)c1ccc(Br)s1,i,i,i,i,i
Cn1nc(-c2ccc(Cl)cc2)c2cc(C(=O)NCCCN3CCCC3)sc21,i,i,i,93.7,i
CCCCC(=O)Nc1ccc(N2CCN(C(=O)CC)CC2)cc1,i,i,nt,i,i
CCCCn1c(SCC(=O)Nc2cccc(OC)c2)nc2ccc(N3CCOCC3)cc2c1=O,i,i,i,99.1,i
O=C(NC1CC1)c1sccc1-n1cccc1,i,i,i,100,i
Cc1cc(N)ccc1N=Nc1c(C)n(C)n(-c2ccccc2)c1=O,i,i,nt,99,i
O=C(O)CCCNC(=O)c1ccccn1,i,i,i,i,i
Cc1ccc(-c2nc(CS(=O)CC(=O)NCCCN3CC(C)CC(C)C3)c(C)o2)cc1 (stereo not drawn),i,i,nt,99,i
CCN(CC)c1ccc(NC(=O)c2cncc(Br)c2)cc1,i,i,i,99,i
CN(CC(=O)Nc1ccc(Cl)cc1)C(=O)c1sccc1-c1ccccc1,i,i,i,i,i
Cc1c(Cl)c([N+](=O)[O-])nn1Cc1ccc(C(=O)N/N=C\c2ccccn2)o1,i,i,i,i,i
SMILES,Rtt109 HAT inh,CAL PDZ FP-1,CAL PDZ FP-2,ALR H2O2 inh,DYRK1A inh
CN(CC(=O)Nc1ncn[nH]1)S(=O)(=O)c1ccc(Br)cc1,i,i,i,i,i
O=C(CN1CCOCC1)Nc1cccc(C(=O)Nc2cccc(C(F)(F)F)c2)c1,i,i,i,i,i
CCOC(=O)[C@@H]1CSCCS(=O)(=O)N1,i,i,i,nt,i
S=c1[nH]nc(-c2ccccn2)n1/N=C/c1ccccc1,i,i,nt,i,i
COc1cc(CCC(N)c2cccc(O)c2)cc(OC)c1OC (stereo not drawn),i,i,i,nt,i
CC(C)=CC(=O)Nc1cccc(S(=O)(=O)NC2=NCCCCC2)c1,i,i,47.1,nt,i
CS(=O)(=O)c1cccc(C(=O)Nc2nnc(C3=COCCO3)o2)c1,i,i,i,99,i
O=C(CCNC(=O)c1ccc([N+](=O)[O-])cc1)Nc1nccs1,i,i,i,i,i
COc1ccc(S(=O)(=O)Nc2nccs2)cc1OC,i,i,53,i,i

# High-throughput results deposited in PubChem by Broad Institute.
